{"source": "paper PMC12374733", "about": "(Journal of the American Chemical Society, 2025)", "key": {"[1]": {"assay": "Cell viability, colorimetric sulforhodamine B assay", "type": "cell-based, mouse", "details": "mouse, NIH-3T3 cells"}, "NIH-3T3 cells": {"system": "NIH-3T3 cells", "assay": "Cell viability, colorimetric sulforhodamine B assay", "type": "cell-based, mouse"}, "SH-SY5Y cells": {"system": "SH-SY5Y cells", "assay": "Cell viability during in-cell synthesis of cinacalcet", "type": "cell-based, human", "details": "SH-SY5Y; for IC50: Homo sapiens", "method_in_brief": "(§1)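 SH-SY5Y cells were pretreated with aldehyde substrate (200 μM) and sodium formate hydride source (1 mM) for 3 h, then washed with fresh media. The amine partner and Cp* iridium catalyst were added together for a further 24 h. Controls lacked one or more reaction components. Viability is expressed relative to untreated cells.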"}, "[2]": {"assay": "Cell viability during in-cell synthesis of cinacalcet", "type": "cell-based, human", "details": "human, SH-SY5Y cells", "method_in_brief": "as §1"}, "[3]": {"assay": "Lipophilicity, partition between octanol and PBS", "type": "physicochemical", "details": "shake-flask"}}, "note": "Where two headings read alike, the source gives them in different places.", "data": [{"molecule": "CC(N)c1ccc(O)cc1", "note": "(stereo not shown) [compound 10, 4-(1-aminoethyl)phenol]", "values": [{"measurement": "viability at 24 h, 1 mM", "setting": "[1]", "result": "≥ 84", "unit": "%"}, {"measurement": "IC50", "setting": "NIH-3T3 cells; Mus musculus, NIH3T3", "result": "> 8000", "unit": "µM"}]}, {"molecule": "C[C@@H](N)c1cccc2ccccc12", "note": "[(R)-41, (R)-1-(1-naphthyl)ethylamine]", "values": [{"measurement": "IC50", "setting": "SH-SY5Y cells", "result": 1500, "unit": "µM"}]}, {"molecule": "C[C@@H](NCCCc1cccc(C(F)(F)F)c1)c1cccc2ccccc12", "note": "[cinacalcet, reference compound]", "values": [{"measurement": "IC50", "setting": "SH-SY5Y cells", "result": 16, "unit": "µM"}]}, {"molecule": "O=CCc1ccccc1", "note": "[1c, phenylacetaldehyde]", "values": [{"measurement": "viability at 3 h, 400 µM", "setting": "[1]", "result": 38, "unit": "%"}, {"measurement": "IC50", "setting": "NIH-3T3 cells; Mus musculus, NIH3T3, read-out: 50% inhibition concentration (IC50)", "result": 185, "unit": "µM"}]}, {"molecule": "O=CCCc1cccc(C(F)(F)F)c1", "note": "[1p, 3-(3-(trifluoromethyl)phenyl)propanal]", "values": [{"measurement": "viability at 3 h, 200 μM", "setting": "[2]", "result": "≥ 85", "unit": "%"}, {"measurement": "IC50", "setting": "SH-SY5Y cells", "result": 175, "unit": "µM"}]}, {"molecule": "NCCc1ccccc1", "note": "[3c, phenethylamine]", "values": [{"measurement": "IC50", "setting": "NIH-3T3 cells; Mus musculus, NIH3T3", "result": "> 7000", "unit": "µM"}]}, {"molecule": "OCCc1ccccc1", "note": "[2c]", "values": [{"measurement": "IC50", "setting": "NIH-3T3 cells; NIH-3T3 cell viability", "result": "> 7000", "unit": "µM"}]}, {"molecule": "[Cp*Ir(picolinamidate)Cl] [Ir1]", "values": [{"measurement": "partition coefficients (Log P)", "setting": "[3]", "result": 1.24}, {"measurement": "IC50", "setting": "NIH-3T3 cells; read-out: 50% inhibition concentration (IC50), NIH-3T3 cell viability", "result": 62, "unit": "µM"}, {"measurement": "cell viability relative to untreated control", "setting": "SH-SY5Y cells; 1p (200 μM), HCOONa (1 mM), (R)-41 and Ir catalyst all present, 24 h", "result": 28, "unit": "%"}]}]}
